BB579 growth dn = chemicals that inhibit yeast BB579 growth in restrictive medium (lifespan-shortening candidates) | S. cerevisiae BB579 growth, OD615, 48 h | inhibition, % at 10 µM | actives 0.51% (n = 140,000);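 active = inhibition above a set limit, 3 SD over the mean compound inhibition, cut at about 44% in these data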
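Detection: OD615 turbidity measurement; Material: Saccharomyces cerevisiae DeaD strain BB579, replicative lifespan model yeast; Timing: 48 h exposure, 30 °C; Doses: single 10 µM dose; Medium: CSMM-D restrictive synthetic medium containing dextrose (glucose); Controls: amphotericin B at 10 µg/mL as positive control.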
SDO1 yeast rescue = restores growth of sdo1-depleted yeast; S. cerevisiae sdo1-depleted JHY4D growth rescue, OD600 30 h; stronger effect = higher value; pdr5 snq2 efflux-pump mutant strain; actives 0.21% (n = 140,000); z-score at 10 µM;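 active = z-score above 3 at both the 24 hr and the 30 hr optical density reads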;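 note: z-score against mean and SD of all compound wells on the same plate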
Yeast life ext = yeast lifespan extension | S. cerevisiae growth with nicotinamide, OD615; deaD strain in restrictive glucose medium | actives 0.68% (n = 130,000) | AID 775 | inhibition of the nicotinamide effect, % at 10 µM;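 active = inhibition above a set limit, placed 3 SD over the median of all compounds, cut at about 26% in these data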;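 note: 0% = nicotinamide-treated wells and 100% = cells grown without nicotinamide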
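Measured by: optical density (absorbance) at 615 nm; System: modified budding yeast, DeaD strain; Medium: restrictive CSMM-D dextrose medium; Timing: 4 h preincubation then 48 h treatment at 30 °C.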
RAM inhibit = blocks the yeast RAM network; S. cerevisiae dse1pr::URA3 reporter, 5-FOA growth OD615, 2 d; analog-sensitive cbk1-as2 kinase mutant strain; inhibition, % at 50 µM; actives 1.8% (n = 190,000);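 active = inhibition above a set limit, 3 SD over mean compound inhibition, cut at about 8.4% in these data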;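 note: 0% = DMSO-only wells with no growth and 100% = 10 µM 1-NA-PP1 full growth; inhibition rescues growth on 5-FOA so higher OD means more RAM inhibition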
RAM efflux-def = restores 5-FOA growth of efflux-deficient yeast. shares compounds with RAM inhibit. S. cerevisiae efflux-deficient reporter strain, 5-FOA growth OD615, 2 days. max inhibition, %. 1,200 tested, under 10 active. AID 1305; call rule not given here;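 note: plate controls were vehicle for no effect and reference inhibitor for full effect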
The depositor's hits bear a star; . = no result shown. Rows were chosen to be rich in hits. Some 2.7% of all compounds tested hit in one or more screens of this group.

SMILES	BB579 growth dn	SDO1 yeast rescue	Yeast life ext	RAM inhibit	RAM efflux-def
CNC(=S)N1CCN(c2ccc(Cl)c(Cl)c2)CC1	.	.	.	-0.8	.
Cc1cc(SC(C)C(=O)Nc2ncc(Cl)cc2Cl)nc2ccccc12 (stereo not given)	-46.4	-0.93	4.6	12.4*	1.9
Cc1cc(Cl)c(S(=O)(=O)N2CCN(c3ccccn3)CC2)cc1OCC(N)=O	.	.	.	1.9	.
CC(C)Oc1cccc(C(=O)NC(=S)Nc2cccc(C(F)(F)F)c2)c1	-32.4	-2.56	-4.4	11.6*	2.4
O=C(NCCc1ccccc1)c1oc2ccccc2c1COc1ccccc1	-34.3	-0.21	2.7	18.7*	3.7
CCNc1ccc2noc3c2c1C(=O)c1ccccc1-3	-11.6	-0.58	.	19.9*	8.7
CCOC(=O)c1c(C)[nH]c(C(=O)Cn2nnc(-c3ccccc3Cl)n2)c1C	-23.0	-0.28	1.2	3.6	.
CCCn1c(=O)c(C(=O)NCc2ccc(OC)c(OC)c2)c(O)c2ccccc21	-11.3	-1.61	-2.1	17.1*	2.0
COc1cc(/C=C(\C#N)c2ccccn2)ccc1OCc1ccc(Cl)cc1	-18.4	0.53	2.6	11.7*	2.6
Cc1c(Cl)cccc1N(Cc1ccc(C(=O)O)cc1)S(=O)(=O)c1ccccc1	.	.	.	1.9	.
COc1ccc(CNc2oc(COc3ccccc3)nc2C#N)cc1	-15.8	-0.23	-9.5	4.9	.
CC1(C)CC(NC(=S)Nc2ccc([N+](=O)[O-])cc2)CC(C)(C)N1	.	.	.	1.8	.
CCO/C=C/C(O)(CNC(=O)c1ccc(C(C)(C)C)cc1)C(F)(F)F (stereo not given)	-35.2	-0.84	2.0	-0.6	.
CN(C)S(=O)(=O)c1cccc(C(=O)Nc2ccccc2)c1	.	.	.	2.3	.
N#Cc1nc(Cc2cccc3ccccc23)oc1N1CCCCC1	-26.2	-1.37	0.6	12.1*	3.0
COc1ccc(/C=C/C(=O)c2c(O)c(OC)c3occc3c2OC)cc1	.	.	.	12.2*	3.5
COc1ccc(-c2ccc(-c3noc(-c4ccccc4)n3)c(OC)n2)cc1	-47.2	0.22	-6.8	13.2*	5.2
COc1cccc(N/C(SCc2cccc([N+](=O)[O-])c2)=C(/C#N)C(=O)NCc2cccs2)c1	-10.1	0.45	9.0	17.1*	4.3
Cc1cccc(C)c1OCC(O)Cn1nnc2ccccc21 (stereo not given)	-39.6	0.2	-11.3	1.1	.
N=c1c2c(-c3ccccc3)c(-c3ccccc3)n(Cc3ccco3)c2ncn1CCCN1CCOCC1	.	.	.	0.2	.
COc1ccc([N+](=O)[O-])cc1N(CC1CO1)S(=O)(=O)c1ccc(C)cc1 (stereo not given)	.	.	.	2.4	.
Oc1ccc(N=C/C=C/c2cccc(Br)c2)cc1-c1nc2ccccc2s1	-12.6	-1.71	-9.1	3.8	.
O=C1Nc2ccc(Br)cc2C12NNc1ccccc1O2 (stereo not given)	.	.	.	8.1	.
CCOC(=O)c1[nH]cnc1N=Nc1c(O)ccc2ccccc12	-44.5	-1.42	-1.2	14.8*	5.5
C=CCOc1c(Br)cc(CNc2ccc(NC(=O)C(C)C)c(OC)c2)cc1OCC	-71.0	0.11	6.9	12.0*	2.5
SMILES	BB579 growth dn	SDO1 yeast rescue	Yeast life ext	RAM inhibit	RAM efflux-def
O=C(OCc1nnc(-c2ccccc2)o1)C12CC3CC(CC(Br)(C3)C1)C2	.	.	.	21.3*	2.4
COc1ccc(S(=O)(=O)N(Cc2ccccc2)Cc2nc(-c3ccccc3)no2)cc1	-39.2	-1.14	0.8	11.5*	1.9
Cc1ccc(C(C(=O)NCc2ccccc2)N(Cc2cccs2)C(=O)c2ccc3c(c2)OCCO3)cc1 (stereo not given)	-22.6	-1.19	3.5	4.8	.
COc1ccc(CNC(=O)CSCc2cnn(-c3ccccc3)c2-n2cccc2)cc1	19.9	-0.84	-8.8	-0.1	.
O=C1c2ccc(Oc3ccc4c(c3)C(=O)N(CCCCO)C4=O)cc2C(=O)N1CCCCO	-2.4	-0.5	-1.7	6.6	.
CC(C)CC(=O)OCC(=O)Nc1ccccc1Sc1ccccc1	-18.7	0.57	2.8	1.3	.
Cc1ccc2nc(CSc3nnc(Nc4ccccc4F)s3)cc(=O)n2c1	-24.8	-0.16	2.2	4.5	.
O=C(NNC(=S)Nc1ccc(Cl)cc1Cl)C1CC1	-24.6	0	6.9	1.3	.
Cc1ccccc1Nc1nc(N)nc(COC(=O)/C=C/c2ccco2)n1	.	.	.	-1.1	.
Cc1cccc(COCC(Cc2ccccc2)N2CCN(C(=O)c3ccc(C(F)(F)F)cc3)CCC2=O)c1 (stereo not given)	-10.2	-0.48	13.1	13.3*	1.3
O=C(COC(=O)c1cc(-c2ccc(Cl)s2)nc2ccccc12)NCc1ccco1	-28.2	-1.36	0.6	11.5*	4.0
CCN(CC)C(=O)c1cc(C(C)(C)C)c(O)c(C(C)(C)C)c1	-1.5	-0.33	0.7	0.9	.
